# Hits are enriched below; roughly 1.2% of the tested compounds scored in any of these assays.
# Runt-CBFb FRET: blocks binding of human RUNX1 Runt domain to CBFb. Cerulean-Runt/Venus-CBFb FRET ratio 530/480, 1 h. 220,000 compounds, 0.46% hits. inhibition, % at 20 µM. AID 1496;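 active means inhibition over about 50% at 20 µM in the single-dose screen, limit read from the data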
# Target sequence (Q01196 whole entry, looked up, the tested form may be a part): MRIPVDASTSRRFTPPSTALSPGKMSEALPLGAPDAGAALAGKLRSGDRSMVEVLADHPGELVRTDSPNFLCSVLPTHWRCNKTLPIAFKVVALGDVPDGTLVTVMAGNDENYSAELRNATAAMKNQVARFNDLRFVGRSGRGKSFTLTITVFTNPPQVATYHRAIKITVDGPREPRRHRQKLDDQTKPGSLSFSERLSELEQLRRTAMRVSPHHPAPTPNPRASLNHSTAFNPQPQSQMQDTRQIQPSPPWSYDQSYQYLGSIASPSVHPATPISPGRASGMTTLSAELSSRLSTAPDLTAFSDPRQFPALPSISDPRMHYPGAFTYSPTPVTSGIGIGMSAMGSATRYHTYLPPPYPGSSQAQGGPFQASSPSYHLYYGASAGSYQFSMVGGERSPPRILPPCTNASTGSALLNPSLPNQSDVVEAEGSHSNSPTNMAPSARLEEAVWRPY
# Target sequence (Q13951 whole entry, looked up, the tested form may be a part): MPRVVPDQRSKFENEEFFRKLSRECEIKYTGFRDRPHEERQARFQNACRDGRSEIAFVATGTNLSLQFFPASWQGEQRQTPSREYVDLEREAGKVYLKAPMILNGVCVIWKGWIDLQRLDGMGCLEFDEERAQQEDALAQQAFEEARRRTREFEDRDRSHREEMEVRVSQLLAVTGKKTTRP
#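 Measured by: fluorescence energy transfer, 422 nm excitation, 530/480 nm emission; Assay system: Cerulean-Runt domain; Medium: Tris pH 7.5 buffer with BSA; Measure: loss of energy transfer signal; Controls: 5 µM unlabeled CBFb as full-inhibition high control; Incubation: protein complex preformed 1 h, compound exposure 1 h, room temperature, dark.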
# Runt-SMMHC FRET: blocks binding of human RUNX1 Runt domain to CBFb-SMMHC; AID 1434; 220,000 compounds, 0.74% hits; Cerulean-Runt/Venus-CBFb-SMMHC FRET ratio 530/480, 1 h; inhibition, % at 20 µM;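 active means mean inhibition across duplicate retests at 20 µM reaching about 50%, limit read from the data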;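 further: inhibitors lower the FRET ratio by blocking Runt binding to CBFb-SMMHC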
# RanGTP-Impb inh: disruptors of Ran-importin-beta complex formation – biochemical, FRET, CFP-Ran, YFP-importin-beta, homogeneous, primary screen; cell-free CFP-Ran/YFP-importin-beta FRET ratio; 300,000 compounds, 1.1% hits; inhibition, % (concentration not given with the values); AID 2216;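 active means more than half of the replicate wells show a fall in the fluorescence ratio signal beyond about 16%, limit read from the data, passing the limit was not always enough; inconclusive means exactly half of the replicate wells pass the set limit; inactive means fewer than half of replicates pass the limit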
# CaV13 FRET inh: Disruptors of the CACNA1D IQ motif to Ca2+-dependent inactivation inhibitor domain association, primary screening, Förster resonance energy transfer in intact living …. HEK cells, CFP/YFP FRET ICDI-IQ, plate reader, 10 min; percent FRET-ratio fall versus neutral wells. inhibition, % at 12.3 µM. 340,000 compounds, 0.098% hits. AID 743397;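 active means mean replicate inhibition of at least 30% and at least 1% of replicates passing that level; inconclusive means only one of the two criteria is met; inactive means neither criterion is met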
# YIC counter: counter-screen YIC FRET for RanGTP-importin-beta inhibitors; Purified YIC probe, intramolecular FRET ratio YFP/CFP; IC50, µM; 1,000 compounds, 40% hits; shares compounds with RanGTP-Impb inh;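 active means fitted half-maximal inhibitory concentration no more than tenfold above the top dose tested; inconclusive means flat fit with 30 to 70% activity, or poor fit; inactive means half-maximal concentration beyond tenfold above the top dose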
# Numbers stand for hits; i = inactive; ? = inconclusive; nt = no result given.
SMILES,Runt-CBFb FRET,Runt-SMMHC FRET,RanGTP-Impb inh,CaV13 FRET inh,YIC counter
O=C(O)/C=C/C(=O)Nc1ccc2c(c1)NC(=O)CO2,i,i,34,i,i
Cc1cccn2c(=O)c(/C=C(\C#N)C(=O)NC3CCS(=O)(=O)C3)c(Oc3ccc(F)cc3)nc12 (centres undefined),nt,nt,37,i,18
O=C(NC(=S)N1CCCC1)c1ccccc1F,nt,nt,nt,i,nt
CCc1ccc(C(=O)CSc2ncn[nH]2)cc1,i,i,18,i,i
COc1ccc(Oc2nc3c(C)cccn3c(=O)c2/C=C(\C#N)C(N)=O)cc1,i,82,22,i,6
Cc1cccc(N2CCN(C(=O)n3ccnc3)CC2)c1C,i,i,i,i,nt
O=C(Nc1ccc2c(c1)C(=O)OC2)c1ccccc1Cl,nt,nt,?,i,nt
O=C(NCc1cc(Cl)cc(Cl)c1)c1csc([C@@H]2O[C@H](CO)[C@H](O)[C@H](O)[C@H]2O)n1,nt,nt,nt,i,nt
CC(C)(C)c1ccc(/C=C2\Oc3cc(O)ccc3C2=O)cc1,nt,nt,i,i,nt
CCN(CC)S(=O)(=O)c1ccc(OC)c(NC(=O)C2CC(=O)N(c3ccc(C)cc3)C2)c1 (centres undefined),i,i,29,i,i
N#C/C(=C/c1ccc(-c2ccc(S(=O)(=O)N3CCOCC3)cc2)o1)C(=O)NC1CC1,nt,nt,nt,i,nt
COc1cccc(/C=C2\Oc3cc(OCC(=O)N4CCCC4)ccc3C2=O)c1OC,nt,nt,i,i,nt
Cc1c(N=Cc2c(O)n(Cc3ccco3)c(=O)c3ccccc23)c(=O)n(-c2ccccc2)n1C,i,i,22,i,23
Cc1c(/C=N\NC(=O)C2COc3ccccc3O2)c2ccccc2n1C (centres undefined),i,i,23,i,i
COC(=O)C1=C(O)/C(=C\c2cc(C)n(-c3ccccc3C)c2C)N=C1C,i,i,20,i,44
CN=C(C)/C(C(=O)OC)=C(/O)c1c(F)cccc1F,i,i,i,i,nt
CCOc1ccccc1OCCCC(=O)Nc1nc2ccccc2[nH]1,i,i,i,i,nt
O=C(COC(=O)c1cccnc1Nc1ccccc1F)NCCN1C(=O)CSC1=O,i,i,27,i,i
CCOC(=O)c1c(NC(=O)C(C)Sc2cn(C)c3ccccc23)sc2c1CCC2 (centres undefined),i,i,i,i,nt
O=C(CSc1nnc(CNC(=O)c2ccco2)o1)Nc1ccccc1,i,i,i,i,nt
CCCc1cc(=O)oc2c(CN3CCCC3)c(O)c(Cl)cc12,98,160,62,i,27
COc1ccc(C#Cc2c(-c3ccccc3OC)oc3ccccc23)cc1,nt,nt,nt,i,nt
O=C(Cn1c(=O)c2cccn2c2cccnc21)NCCCN1CCN(c2ccc(F)cc2)CC1,nt,nt,32,i,i
CCOC(=O)c1ccc(NC(=O)CSc2nnc(C3CCCCC3)n2C)cc1,i,i,16,i,i
O=S(=O)(c1ccccc1)c1ccc(N2CCCCCC2)cc1,nt,nt,i,i,nt
SMILES,Runt-CBFb FRET,Runt-SMMHC FRET,RanGTP-Impb inh,CaV13 FRET inh,YIC counter
COc1ccc(-c2csc3ncn(-c4cccc(C)c4)c(=O)c23)cc1OC,i,i,i,i,nt
CC(C)[C@H](NC(=O)CC1CCCC1)C(=O)N1CCC[C@H]1C(=O)NCCc1ccccc1Cl,nt,nt,nt,i,nt
Cc1nn(C)cc1C1C(C#N)=C(N)N(c2ccc(F)c([N+](=O)[O-])c2)C2=C1C(=O)CCC2 (centres undefined),i,i,i,i,nt
Cc1ccc(/C=C/C(=O)Nc2cccc3ncccc23)o1,i,i,17,i,i
C=CCn1c(SCCOc2ccc(OC)cc2)nnc1C(CO)NC(=O)c1ccc(OC)cc1 (centres undefined),i,i,19,i,i
Cc1ccc(-c2ccc(/C=C(\C#N)C(N)=S)n2C)cc1,i,i,31,i,i
O=C(c1ccco1)[C@@H]1[C@@H]2C(=O)N(c3ccc(Br)cc3)C(=O)[C@@H]2C2c3ccccc3C=CN21 (some centres undefined),i,i,nt,nt,nt
O=[N+]([O-])c1cc(S(=O)(=O)Oc2ccccc2)ccc1Cl,nt,nt,nt,i,nt
CC1CCN(c2cc(=O)n(C3CCCCC3)c(=O)[nH]2)CC1,i,i,31,i,i
O=Cc1ccc(N2Cc3ccccc3C2)cc1,nt,nt,18,i,i
COC(=O)c1cnn(-c2ccc(Cl)cc2)c1/C=N/NC(N)=S,i,i,i,i,nt
Cc1cccc(Oc2nc3ccccn3c(=O)c2/C=C(\C#N)C(=O)NC2CCS(=O)(=O)C2)c1 (centres undefined),i,81,27,i,48
Cc1c(CC(=O)N2CCN(C(=O)C3COc4ccccc4O3)CC2)c(=O)oc2c(C)c(O)ccc12 (centres undefined),nt,nt,24,i,14
O=c1cc(N2CCc3ccccc3C2)[nH]c(=O)n1C1CCCCC1,i,i,54,nt,i
COc1cccc(CN2C(=O)c3ccccc3S2(=O)=O)c1,nt,nt,i,i,nt
COc1ccc(N2CCN(c3nc4c(C)cccn4c(=O)c3/C=C(\C#N)C(N)=O)CC2)cc1,nt,nt,?,i,nt
COc1ccccc1C(=O)NCC(c1ccco1)N1CCc2ccccc21 (centres undefined),nt,nt,i,i,nt
O=c1nc(-c2ccccc2Cl)c2cc(F)ccc2[nH]1,nt,nt,25,i,i
COc1ccc(C2NC(=S)NC3=C2CCCC3=C2SCCS2)cc1 (centres undefined),i,i,18,i,i
CNC(=O)c1c(C)[nH]c(=S)c(C#N)c1-c1ccco1,i,i,31,i,i
N#C/C(=C/c1ccc(N2CCOCC2)o1)C(=O)Nc1ccccc1,i,i,31,i,15
Cc1c(C#N)c(NC(=O)CCl)n(Cc2ccccc2)c1C,i,i,23,i,i
CCCOc1ccc(C2C(C(=O)OC)=CN(CCOC)C=C2C(=O)OC)cc1,88,nt,25,i,17
C[C@H](c1ccccc1)N1C[C@@H](COCc2ccccc2)Oc2cc(N3CCC[C@H]3CO)ccc2S1(=O)=O,nt,nt,nt,i,nt
Nc1c(C=C2C=CC(=O)C=C2)c(=O)nc2sc(CC(=O)N3CCOCC3)nn12,nt,nt,i,i,nt
SMILES,Runt-CBFb FRET,Runt-SMMHC FRET,RanGTP-Impb inh,CaV13 FRET inh,YIC counter
N#C/C(=C\c1ccc(N2CCOCC2)o1)C(=O)NC1CCCCC1,i,i,31,i,3.9
Cc1cc(C2C(C#N)=C(N)SC(N)=C2C#N)c(C)s1,i,i,34,nt,i
CC(C)NCC(=O)Nc1c2c(nc3ccccc13)CCC2,i,i,i,i,nt
Cc1ccc(CN2C(=O)C(CC(C)C)Nc3ncnc(N4CCCCC4)c32)cc1 (centres undefined),nt,nt,nt,i,nt
Cc1cc(NCCN2CCOCC2)n2c(nc3ccccc32)c1C#N,i,i,i,i,nt
Cc1noc(C)c1NC(=O)Nc1ccc2c(c1)C(=O)N([C@H](C)CO)C[C@@H](C)[C@@H](CN(C)S(=O)(=O)c1cn(C)cn1)OCCCC[C@H](C)O2,nt,nt,nt,i,nt
CC(C)CN1C2CCCC1CC(NC(=O)c1ccc([N+](=O)[O-])cc1)C2 (centres undefined),nt,nt,i,i,nt
COc1cc(C2CC(=O)Oc3cc(O)ccc32)cc(OC)c1OC (centres undefined),nt,nt,nt,i,nt
O=S1(=O)CCSC[C@@H](CNCc2ccco2)N1,nt,nt,nt,i,nt
COc1cc2c(cc1OC)CN(Cc1ccccc1)CC2,nt,nt,18,i,i
CCCc1cc(NCCOCCO)n2c(nc3ccccc32)c1C#N,nt,nt,nt,i,nt
CCC1CCCCN1C(=O)COc1cccc2c1CCN(C)C2=O (centres undefined),i,i,18,i,i
